{"source": "ChEMBL document CHEMBL2384936", "about": "“Synthesis and evaluation of antimicrobial activity of hydrazones derived from 3-oxido-1H-imidazole-4-carbohydrazides” (Eur J Med Chem, 2013)", "type_in_all_cases": "functional", "key": {"Staphylococcus aureus [1]": {"test_system": "Staphylococcus aureus", "test": "Bactericidal activity against Staphylococcus aureus isolate D20 derived from bone after 18 hrs by broth microdilution method", "conditions": "isolate D20, 18 h", "outline": "(§1)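 Broth microdilution, then contents of wells without visible growth plated onto Mueller–Hinton agar and incubated 35 °C for 18 h. Triplicates, per CLSI.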"}, "Staphylococcus aureus [2]": {"test_system": "Staphylococcus aureus", "test": "Bactericidal activity against Staphylococcus aureus isolate D17 derived from bone after 18 hrs by broth microdilution method", "conditions": "isolate D17, 18 h", "outline": "as §1"}, "Staphylococcus aureus [3]": {"test_system": "Staphylococcus aureus", "test": "Bactericidal activity against Staphylococcus aureus isolate D15 derived from bone after 18 hrs by broth microdilution method", "conditions": "isolate D15, 18 h", "outline": "as §1"}, "Staphylococcus aureus [4]": {"test_system": "Staphylococcus aureus", "test": "Bactericidal activity against Staphylococcus aureus isolate D14 derived from bone after 18 hrs by broth microdilution method", "conditions": "isolate D14, 18 h", "outline": "as §1"}, "Staphylococcus aureus [5]": {"test_system": "Staphylococcus aureus", "test": "Bactericidal activity against Staphylococcus aureus isolate F12 derived from ulcer and furuncle after 18 hrs by broth microdilution method", "conditions": "isolate F12, 18 h", "outline": "as §1"}, "Staphylococcus aureus [6]": {"test_system": "Staphylococcus aureus", "test": "Bactericidal activity against Staphylococcus aureus isolate F7 derived from ulcer and furuncle after 18 hrs by broth microdilution method", "conditions": "isolate F7, 18 h", "outline": "as §1"}, "Staphylococcus aureus [7]": {"test_system": "Staphylococcus aureus", "test": "Bactericidal activity against Staphylococcus aureus isolate F1 derived from ulcer and furuncle after 18 hrs by broth microdilution method", "conditions": "isolate F1, 18 h", "outline": "as §1"}, "Staphylococcus aureus [8]": {"test_system": "Staphylococcus aureus", "test": "Bactericidal activity against Staphylococcus aureus isolate D12 derived from ulcer and furuncle after 18 hrs by broth microdilution method", "conditions": "isolate D12, 18 h", "outline": "as §1"}, "Staphylococcus aureus [9]": {"test_system": "Staphylococcus aureus", "test": "Bactericidal activity against Staphylococcus aureus isolate C19 derived from naso-pharynx after 18 hrs by broth microdilution method", "conditions": "isolate C19, 18 h", "outline": "as §1"}, "Staphylococcus aureus [10]": {"test_system": "Staphylococcus aureus", "test": "Bactericidal activity against Staphylococcus aureus isolate C8 derived from naso-pharynx after 18 hrs by broth microdilution method", "conditions": "isolate C8, 18 h", "outline": "as §1"}, "Staphylococcus aureus [11]": {"test_system": "Staphylococcus aureus", "test": "Bactericidal activity against Staphylococcus aureus isolate C7 derived from naso-pharynx after 18 hrs by broth microdilution method", "conditions": "isolate C7, 18 h", "outline": "as §1"}, "Staphylococcus aureus [12]": {"test_system": "Staphylococcus aureus", "test": "Bactericidal activity against Staphylococcus aureus isolate C4 derived from naso-pharynx after 18 hrs by broth microdilution method", "conditions": "isolate C4, 18 h", "outline": "as §1"}, "Staphylococcus aureus [13]": {"test_system": "Staphylococcus aureus", "test": "Antibacterial activity against Staphylococcus aureus isolate D20 derived from bone assessed as growth inhibition after 18 hrs by broth microdilution method", "conditions": "isolate D20, 18 h", "outline": "(§2)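 Frozen stocks (-80 °C, tryptic soy broth with 15% glycerol); S. aureus subcultured on blood agar and identified by catalase, coagulase and clumping factor. Inoculum at 0.5 McFarland. MIC = lowest concentration preventing growth; triplicates, per CLSI.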"}, "Staphylococcus aureus [14]": {"test_system": "Staphylococcus aureus", "test": "Antibacterial activity against Staphylococcus aureus isolate D17 derived from bone assessed as growth inhibition after 18 hrs by broth microdilution method", "conditions": "isolate D17, 18 h", "outline": "as §2"}, "Staphylococcus aureus [15]": {"test_system": "Staphylococcus aureus", "test": "Antibacterial activity against Staphylococcus aureus isolate D15 derived from bone assessed as growth inhibition after 18 hrs by broth microdilution method", "conditions": "isolate D15, 18 h", "outline": "as §2"}, "Staphylococcus aureus [16]": {"test_system": "Staphylococcus aureus", "test": "Antibacterial activity against Staphylococcus aureus isolate D14 derived from bone assessed as growth inhibition after 18 hrs by broth microdilution method", "conditions": "isolate D14, 18 h", "outline": "as §2"}, "Staphylococcus aureus [17]": {"test_system": "Staphylococcus aureus", "test": "Antibacterial activity against Staphylococcus aureus isolate F12 derived from ulcer and furuncle assessed as growth inhibition after 18 hrs by broth microdilution method", "conditions": "isolate F12, 18 h", "outline": "as §2"}, "Staphylococcus aureus [18]": {"test_system": "Staphylococcus aureus", "test": "Antibacterial activity against Staphylococcus aureus isolate F7 derived from ulcer and furuncle assessed as growth inhibition after 18 hrs by broth microdilution method", "conditions": "isolate F7, 18 h", "outline": "as §2"}, "Staphylococcus aureus [19]": {"test_system": "Staphylococcus aureus", "test": "Antibacterial activity against Staphylococcus aureus isolate F1 derived from ulcer and furuncle assessed as growth inhibition after 18 hrs by broth microdilution method", "conditions": "isolate F1, 18 h", "outline": "as §2"}, "Staphylococcus aureus [20]": {"test_system": "Staphylococcus aureus", "test": "Antibacterial activity against Staphylococcus aureus isolate D12 derived from ulcer and furuncle assessed as growth inhibition after 18 hrs by broth microdilution method", "conditions": "isolate D12, 18 h", "outline": "as §2"}, "Staphylococcus aureus [21]": {"test_system": "Staphylococcus aureus", "test": "Antibacterial activity against Staphylococcus aureus isolate C19 derived from naso-pharynx assessed as growth inhibition after 18 hrs by broth microdilution method", "conditions": "isolate C19, 18 h", "outline": "as §2"}, "Staphylococcus aureus [22]": {"test_system": "Staphylococcus aureus", "test": "Antibacterial activity against Staphylococcus aureus isolate C8 derived from naso-pharynx assessed as growth inhibition after 18 hrs by broth microdilution method", "conditions": "isolate C8, 18 h", "outline": "as §2"}, "Staphylococcus aureus [23]": {"test_system": "Staphylococcus aureus", "test": "Antibacterial activity against Staphylococcus aureus isolate C7 derived from naso-pharynx assessed as growth inhibition after 18 hrs by broth microdilution method", "conditions": "isolate C7, 18 h", "outline": "as §2"}, "Staphylococcus aureus [24]": {"test_system": "Staphylococcus aureus", "test": "Antibacterial activity against Staphylococcus aureus isolate C4 derived from naso-pharynx assessed as growth inhibition after 18 hrs by broth microdilution method", "conditions": "isolate C4, 18 h", "outline": "as §2"}, "[25]": {"test_system": "Staphylococcus epidermidis", "test": "Bactericidal activity against Staphylococcus epidermidis ATCC 12228 after 18 hrs by broth microdilution method", "conditions": "ATCC 12228, 18 h", "outline": "as §1"}, "Staphylococcus aureus [26]": {"test_system": "Staphylococcus aureus", "test": "Bactericidal activity against Staphylococcus aureus ATCC 29213 after 18 hrs by broth microdilution method", "conditions": "ATCC 29213, 18 h", "outline": "as §1"}, "Staphylococcus aureus [27]": {"test_system": "Staphylococcus aureus", "test": "Bactericidal activity against Staphylococcus aureus ATCC 6538 after 18 hrs by broth microdilution method", "conditions": "ATCC 6538, 18 h", "outline": "as §1"}, "Escherichia coli [28]": {"test_system": "Escherichia coli", "test": "Bactericidal activity against Escherichia coli NCTC 8192 after 18 hrs by broth microdilution method", "outline": "as §1"}, "[29]": {"test_system": "Staphylococcus epidermidis", "test": "Antibacterial activity against Staphylococcus epidermidis ATCC 12228 assessed as growth inhibition after 18 hrs by broth microdilution method", "conditions": "ATCC 12228, 18 h", "outline": "as §2"}, "Staphylococcus aureus [30]": {"test_system": "Staphylococcus aureus", "test": "Antibacterial activity against Staphylococcus aureus ATCC 29213 assessed as growth inhibition after 18 hrs by broth microdilution method", "conditions": "ATCC 29213, 18 h", "outline": "(§3)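 Broth microdilution in Mueller–Hinton broth with 1–600 µg/mL compound added from DMSO stocks. Inoculum adjusted to 0.5 McFarland. Strains stored at -80 °C and subcultured on blood agar before use. Incubation 37 °C for 18 h with OD600 read. MIC taken as the lowest concentration preventing growth, run in triplicate following CLSI. Vancomycin and oxacillin served as controls.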"}, "Staphylococcus aureus [31]": {"test_system": "Staphylococcus aureus", "test": "Antibacterial activity against Staphylococcus aureus ATCC 6538 assessed as growth inhibition after 18 hrs by broth microdilution method", "conditions": "ATCC 6538, 18 h", "outline": "as §3"}, "Escherichia coli [32]": {"test_system": "Escherichia coli", "test": "Antibacterial activity against Escherichia coli NCTC 8192 assessed as growth inhibition after 18 hrs by broth microdilution method", "outline": "as §2"}}, "note": "The source made the active and inactive calls. No cut-off for these calls is given here.", "data": [{"smiles": "CN[C@H](CC(C)C)C(=O)N[C@H]1C(=O)N[C@@H](CC(N)=O)C(=O)N[C@H]2C(=O)N[C@H]3C(=O)N[C@H](C(=O)N[C@H](C(=O)O)c4cc(O)cc(O)c4-c4cc3ccc4O)[C@H](O)c3ccc(c(Cl)c3)Oc3cc2cc(c3O[C@@H]2O[C@H](CO)[C@@H](O)[C@H](O)[C@H]2O[C@H]2C[C@](C)(N)[C@H](O)[C@H](C)O2)Oc2ccc(cc2Cl)[C@H]1O", "note": "[VANCOMYCIN]", "values": [{"measurement": "MBC", "setting": "Staphylococcus aureus [1]", "result": 75, "unit": "µg/mL"}, {"measurement": "MBC", "setting": "Staphylococcus aureus [2]", "result": 75, "unit": "µg/mL"}, {"measurement": "MBC", "setting": "Staphylococcus aureus [3]", "result": 75, "unit": "µg/mL"}, {"measurement": "MBC", "setting": "Staphylococcus aureus [4]", "result": 75, "unit": "µg/mL"}, {"measurement": "MBC", "setting": "Staphylococcus aureus [5]", "result": 10, "unit": "µg/mL"}, {"measurement": "MBC", "setting": "Staphylococcus aureus [6]", "result": 35, "unit": "µg/mL"}, {"measurement": "MBC", "setting": "Staphylococcus aureus [7]", "result": 75, "unit": "µg/mL"}, {"measurement": "MBC", "setting": "Staphylococcus aureus [8]", "result": 75, "unit": "µg/mL"}, {"measurement": "MBC", "setting": "Staphylococcus aureus [9]", "result": 75, "unit": "µg/mL"}, {"measurement": "MBC", "setting": "Staphylococcus aureus [10]", "result": 75, "unit": "µg/mL"}, {"measurement": "MBC", "setting": "Staphylococcus aureus [11]", "result": 35, "unit": "µg/mL"}, {"measurement": "MBC", "setting": "Staphylococcus aureus [12]", "result": 10, "unit": "µg/mL"}, {"measurement": "MIC", "setting": "Staphylococcus aureus [13]", "result": 75, "unit": "µg/mL"}, {"measurement": "MIC", "setting": "Staphylococcus aureus [14]", "result": 75, "unit": "µg/mL"}, {"measurement": "MIC", "setting": "Staphylococcus aureus [15]", "result": 75, "unit": "µg/mL"}, {"measurement": "MIC", "setting": "Staphylococcus aureus [16]", "result": 75, "unit": "µg/mL"}, {"measurement": "MIC", "setting": "Staphylococcus aureus [17]", "result": 10, "unit": "µg/mL"}, {"measurement": "MIC", "setting": "Staphylococcus aureus [18]", "result": 35, "unit": "µg/mL"}, {"measurement": "MIC", "setting": "Staphylococcus aureus [19]", "result": 75, "unit": "µg/mL"}, {"measurement": "MIC", "setting": "Staphylococcus aureus [20]", "result": 75, "unit": "µg/mL"}, {"measurement": "MIC", "setting": "Staphylococcus aureus [21]", "result": 75, "unit": "µg/mL"}, {"measurement": "MIC", "setting": "Staphylococcus aureus [22]", "result": 75, "unit": "µg/mL"}, {"measurement": "MIC", "setting": "Staphylococcus aureus [23]", "result": 35, "unit": "µg/mL"}, {"measurement": "MIC", "setting": "Staphylococcus aureus [24]", "result": 10, "unit": "µg/mL"}, {"measurement": "MBC", "setting": "[25]", "result": 3, "unit": "µg/mL"}, {"measurement": "MBC", "setting": "Staphylococcus aureus [26]", "result": 3, "unit": "µg/mL"}, {"measurement": "MBC", "setting": "Staphylococcus aureus [27]", "result": 1.5, "unit": "µg/mL"}, {"measurement": "MBC", "setting": "Escherichia coli [28]", "result": "inactive"}, {"measurement": "MIC", "setting": "[29]", "result": 3, "unit": "µg/mL"}, {"measurement": "MIC", "setting": "Staphylococcus aureus [30]", "result": 1.5, "unit": "µg/mL"}, {"measurement": "MIC", "setting": "Staphylococcus aureus [31]", "result": 1.5, "unit": "µg/mL"}, {"measurement": "MIC", "setting": "Escherichia coli [32]", "result": "inactive"}]}]}
